# Reference: PMC6366617 (Science (New York, N.Y.), 2019)
# B1: sushi 1 domain of GABABR1a (Fc-tag enzymatically removed) (domain or fragment)
# chain: TSEGCQIIHPPWEGGIRYRGLTRDQVKAINFLPVDYEIEYVCRGEREVVGPKVRKCLANGSWTDMDTPSRCVR
# Key:
# [1] = system: cultured mouse hippocampal neurons (mEPSCs); assay: mEPSC recording in cultured hippocampal neurons; format: cell-based; conditions: for effect on mEPSC frequency: acute application, Fc-tag enzymatically removed (ExD-AcD, sAPPαΔExD; n=17-20, N=3); for reduction of mEPSC frequency: P < 0.001, 12-17 DIV
# [2] = system: cultured mouse hippocampal neurons (mIPSCs); assay: mIPSC recording in cultured hippocampal neurons; format: cell-based; conditions: for reduction of mIPSC frequency: acute, P < 0.001
# How it was run: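 Mouse hippocampal neurons in culture (12–17 DIV) were recorded for miniature currents, and mIPSCs were separated from mEPSCs by their decay kinetics. Frequency was compared between baseline and acute application of 250 nM test protein, or of 30 μM baclofen as GABABR agonist reference. n is cells.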
# GABABR1b = assay: Cell-surface binding assay, GABABR1b-expressing HEK293T cells; conditions: immunostaining, confocal, pDisplay vector, n=24
# How it was run: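 Fc-tagged test protein, affinity-purified from transfected HEK293T supernatants, was applied to HEK293T cells displaying the receptor ectodomain at the surface (pDisplay). Fc alone served as control. Bound protein was detected by immunostaining, imaged by confocal microscopy and quantified per cell. n is total cells from 3–4 independent experiments. Means ± SEM, two-way ANOVA with Bonferroni post hoc.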
# GABABR2 = assay: Cell-surface binding assay, GABABR2-expressing HEK293T cells; conditions: immunostaining, confocal, pDisplay vector, n=24
# [3] = biological target: sushi 1 domain of GABABR1a (Homo sapiens, UniProt Q9UBS5); assay: Isothermal titration calorimetry; format: binding; conditions: ITC
# How it was run: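 Isothermal titration calorimetry was run between purified test protein and purified GABABR1a sushi 1 domain. Fc tags were enzymatically removed from both. The dissociation constant (KD) was derived from the titration.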
# [4] = system: neurons lacking APP; App/Aplp1 dKO cultures (mIPSCs); assay: mIPSC recording in neurons lacking APP / App/Aplp1 dKO cultures; format: cell-based, mouse
# [5] = system: cultured hippocampal mouse neurons (presynaptic strength); assay: FM1-43 presynaptic vesicle recycling in cultured hippocampal neurons; format: cell-based
# How it was run: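 Cultured mouse hippocampal neurons were loaded and unloaded with FM1–43 by a combined stimulation paradigm, before and after test protein (Fc tag enzymatically removed; dose series, 1 μM top). Presynaptic strength S = ΔF at individual boutons × density of FM+ boutons per image area. Antagonist arms were run with or without GABABR antagonist, normalized to control. N is independent experiments. Means ± SEM, one-way ANOVA with Tukey post hoc.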
# [6] = system: synaptic transmission and plasticity; conditions: ref [16]–[19]; cited from earlier work
# [7] = system: Schaffer collateral synapses, acute hippocampal slices; design: species or system mouse; conditions: for paired-pulse ratio (PPR): 1 μM protein, first 2 stimuli at 20, 50 and 100 Hz
# How it was run: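 Acute mouse hippocampal slices were pre-incubated 90 min with or without 1 μM test protein (Fc tag removed), with or without 10 μM CGP54626. fEPSPs were recorded in CA1 stratum radiatum on Schaffer collateral stimulation. Input/output: 0.1 Hz, 30–150 μA. Bursts at 20, 50 and 100 Hz were normalized to the first response peak. PPR used the first two pulses. n is slices. Means ± SEM.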
# App KO mice = conditions: cited from earlier work
# GABABR1a sushi 1 = assay: Biolayer interferometry, sAPPα binding to immobilized sushi peptides; conditions: sAPPα Fc-tag enzymatically removed; immobilized Fc-tagged sushi peptides
# [8] = system: neurons lacking APP; App/Aplp1 dKO cultures (mEPSCs); assay: mEPSC recording in neurons lacking APP / App/Aplp1 dKO cultures; format: cell-based, mouse
# [9] = biological target: B1; assay: ITC
# [10] = biological target: sAPPα (Fc-tag enzymatically removed) (UniProt P05067-4 18-612); assay: ITC
# [11] = system: sAPPα-Fc binding to GABABR1a-expressing HEK293T cells; assay: Competition of sAPPα-Fc binding to GABABR1a-expressing HEK293T cells; conditions: increasing concentrations of untagged sushi 1 peptide, excess; n=24-31
# [12] = 1 μM sAPPα, 90 min pre-incubation, 0.1 Hz, 30-150 μA
# [13] = 30 μM baclofen, App/Aplp1 dKO vs WT cultures
molecule,measurement,setting,value
"C[C@H](NC[C@H](O)CP(=O)(O)Cc1ccccc1)c1ccc(Cl)c(Cl)c1 [CGP55845, reference compound]",effect of CGP55845 pretreatment on APP 17mer reduction of mEPSC frequency,"[1]; CGP55845 5μM, 17mer 250 nM, n=16, N=3 (without CGP n=14, N=3)",blocks this effect
same,effect of CGP55845 pretreatment on sAPPα effect on mIPSC frequency,"[2]; CGP55845 5 μM, pretreatment",blocked by pretreatment
sAPPα-Fc: recombinant sAPPα with C-terminal Fc-tag from transfected HEK293T supernatants,binding to GABABR1b-expressing cells,GABABR1b,not to GABABR1b-
same,binding to GABABR2-expressing cells,GABABR2,"not to GABABR1b-, or GABABR2-, expressing cells"
sAPPβ: soluble APP ectodomain released by β-secretase,effect on mEPSC frequency,[1],similarly reduced mEPSC frequency
sAPPα: soluble APP ectodomain released by α-secretase; purified recombinant protein,Kd,"[3]; read-out: dissociation constant (KD) for sAPPα-sushi 1, purified proteins, Fc-tag enzymatically removed from both",431 nM
same,effect on mIPSC frequency in neurons lacking APP,"[4]; sAPPα, neurons lacking APP",still reduced mEPSC and mIPSC frequency
same,reduction of total presynaptic strength (S = ΔF × D),"[5]; 1 μM sAPPα, FM1-43 loading/unloading, n=8 experiments, P < 0.001",57 ± 7%
same,"total presynaptic strength (S = ΔF × D), dose dependence","[5]; FM1-43 loading/unloading, sAPPα Fc-tag enzymatically removed, N=5-8",decreased the total presynaptic strength
same,effect on LTP,[6],an enhancement of LTP
same,effect on synaptic activity,[6],a reduction in synaptic activity
same,effect on mEPSC frequency at 25 nM,[1]; 25nM sAPPα,already apparent at 25nM
same,effect on mEPSC amplitude,"[1]; 250 nM sAPPα (Fc-tag removed), acute",without affecting mEPSC amplitude
same,reduction of mEPSC frequency,"[1]; 250 nM sAPPα (Fc-tag removed), acute, n=13 cells",39 ± 5%
same,paired-pulse ratio (PPR),[7],increased PPR for each frequency
same,decrease of slope of the input/output (i/o) curve,[7]; [12],23%
same,fEPSP amplitude,[7]; [12],reduced fEPSP amplitude
same,rescue of spine density defects,App KO mice; ref [20],"sufficient to rescue synaptic defects in App KO mice, including defects in spine density"
same,rescue of LTP defects,"App KO mice; ref [21], [22]",sufficient to rescue synaptic defects in App KO mice
same,rescue of spatial learning defects,App KO mice; ref [21],sufficient to rescue synaptic defects in App KO mice
same,reduction of mIPSC frequency,"[2]; 250 nM sAPPα, n=13 cells",44 ± 5%
same,reduction in mIPSC amplitude,"[2]; sAPPα, acute (250 nM)",14%
same,binding of sAPPα to sushi 1 (biolayer interferometry),GABABR1a sushi 1,sushi 1 peptide was sufficient for binding sAPPα
same,effect on mEPSC frequency in neurons lacking APP,"[8]; sAPPα, neurons lacking APP",still reduced mEPSC and mIPSC frequency
"C[C@H](NC[C@H](O)CP(=O)(O)CC1CCCCC1)c1ccc(Cl)c(Cl)c1 [CGP54626, reference compound]",effect of CGP54626 on sAPPα-induced decrease of presynaptic strength,"[5]; CGP54626 10μM, N=8",occluded
same,effect of CGP54626 on sAPPα-mediated decrease in i/o slope,"[7]; CGP54626 10 μM, preincubation of slices",abolished the sAPPα-mediated decrease in the slope of the i/o curve
residues 211–220: peptide of APP695 residues 211–220 (GGADTDYADG),binding affinity to sushi 1 (in words),[3]; for ExD-AcD Fc-tag enzymatically removed,failed to bind sushi 1
"NCC(CC(=O)O)c1ccc(Cl)cc1 (stereo not drawn) [baclofen, reference compound]",effect on mIPSC frequency in App/Aplp1 dKO cultures,[4]; [13],similarly reduced mEPSC and mIPSC frequency
same,reduction of mEPSC frequency,"[1]; 30 μM baclofen, acute, n=14 cells",63 ± 5%
same,reduction of mIPSC frequency,"[2]; 30 μM baclofen, n=14 cells",62 ± 5%
same,effect on mEPSC frequency in App/Aplp1 dKO cultures,[8]; [13],similarly reduced mEPSC and mIPSC frequency
sAPPαΔExD: sAPPα with deletion of the ExD,decrease of total presynaptic strength with ExD deletion,"[5]; sAPPαΔExD 1 μM, FM1-43",not observed
same,effect on mEPSC frequency,[1],had no effect
same,paired-pulse ratio (PPR),[7],abolished the sAPPα-mediated effect
same,effect on the i/o curve with ExD deletion,[7]; sAPPαΔExD 1 μM,abolished the sAPPα-mediated effect on the i/o curve
same,effect on mIPSC frequency,[2]; acute application,"not sAPPαΔExD, reduced mIPSC frequency"
"DDSDVWWGG (peptide, UniProt P05067-4 204-212, looked up) [APP 9mer peptide (APP695 residues 204-212)]",Kd,[9],2300 nM
"sAPLP1: soluble APP-like protein 1, lacks a conserved ExD (protein, left off: Fc, end not stated, kept) SLAGGSPGAAEAPGSAQVAGLCGRLTLHRDLRTGRWEPDPQRSRRCLRDPQRVLEYCRQMYPELQIARVEQATQAIPMERWCGGSRSGSCAHPHHQVVPFRCLPGEFVSEALLVPEGCRFLHQERMDQCESSTRRHQEAQEACSSQGLILHGSGMLLPCGSDRFRGVEYVCCPPPGTPDPSGTAVGDPSTRSWPPGSRVEGAEDEEEEESFPQPVDDYFVEPPQAEEEEETVPPPSSHTLAVVGKVTPTPRPTDGVDIYFGMPGEISEHEGFLRAKMDLEERRMRQINEVMREWAMADNQSKNLPKADRQALNEHFQSILQTLEEQVSGERQRLVETHATRVIALINDQRRAALEGFLAALQADPPQAERVLLALRRYLRAEQKEQRHTLRHYQHVAAVDPEKAQQMRFQVHTHLQVIEERVNQSLGLLDQNPHLAQELRPQIQELLHSEHLGPSELEAPAPGGSSEDKGGLQPPDSKDDTPMTLPKGSTEQDAASPEKEKMNPLEQYERKVNASVPRGFPFHSSEIQRDELAPAGTGVSRE",effect on mEPSC frequency,[1],did not reduce mEPSC frequency
same,reduction in mIPSC frequency by sAPLP1,"[2]; sAPLP1, acute, n=17 cells, P < 0.05",17 ± 9%
"DDSDVWWGGADTDYADG (peptide, UniProt P05067-4 204-220, looked up) [APP 17mer peptide (APP695 204-220AA)]",Kd,[9],810 nM
B1,Kd,[10],431 nM
"sushi 1 peptide: sushi 1 domain of GABABR1a, recombinant (protein, left off: Fc, end not stated, kept) TSEGCQIIHPPWEGGIRYRGLTRDQVKAINFLPVDYEIEYVCRGEREVVGPKVRKCLANGSWTDMDTPSRCVR",blocking of sAPPα-Fc binding to GABABR1a-expressing cells,[11],blocked binding of sAPPα-Fc to GABABR1a-expressing cells
